What all share (format): functional, cell-based
The target in assay [1] is T1, P2X purinoceptor 7 (Homo sapiens) (UniProt Q99572).
T1 sequence (whole entry): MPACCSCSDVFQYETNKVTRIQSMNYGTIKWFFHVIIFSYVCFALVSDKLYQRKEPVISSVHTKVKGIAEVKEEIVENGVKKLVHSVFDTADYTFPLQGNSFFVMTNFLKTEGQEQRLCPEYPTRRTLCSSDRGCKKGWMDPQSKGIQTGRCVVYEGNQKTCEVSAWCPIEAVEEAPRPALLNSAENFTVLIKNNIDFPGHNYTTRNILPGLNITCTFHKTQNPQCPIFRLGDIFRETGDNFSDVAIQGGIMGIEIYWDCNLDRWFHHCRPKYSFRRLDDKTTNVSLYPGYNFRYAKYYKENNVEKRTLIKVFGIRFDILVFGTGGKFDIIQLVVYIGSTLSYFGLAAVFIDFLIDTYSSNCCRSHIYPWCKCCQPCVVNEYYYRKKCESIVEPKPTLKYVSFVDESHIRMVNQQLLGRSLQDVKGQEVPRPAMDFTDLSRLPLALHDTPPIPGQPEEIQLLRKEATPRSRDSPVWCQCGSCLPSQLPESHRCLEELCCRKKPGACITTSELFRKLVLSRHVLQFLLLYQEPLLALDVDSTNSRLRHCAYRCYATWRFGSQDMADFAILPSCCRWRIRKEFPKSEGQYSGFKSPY
The experiment in a line: Antagonist activity at human P2X7 receptor expressed in HEK293 cells assessed as inhibition of BzATP-induced fluorescent ethidium accumulation. As to conditions: concentration not given here. The procedure, abridged:
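Adherent HEK293 cells stably transfected with human P2X7 cDNA, resuspended at 2.5×10^6 cells/mL in HEPES buffer (mM: ethidium bromide 0.1, EDTA 1, glucose 5, HEPES 20, KCl 140; pH 7.4). Cells added to compound wells, then BzATP, and incubated 120 min at 37 °C. Ethidium uptake read by fluorescence (ex 530/20, em 590/20). IC50 is the mean from dose–response curves of at least three experiments.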

A further assay addresses T2, P2X purinoceptor 7 (Homo sapiens, UniProt Q99572).
T2 sequence (Q99572 whole entry): T1 sequence (whole entry)
In words: Antagonist activity at human P2X7 receptor expressed in HEK293 cells assessed as inhibition of BzATP-induced fluorescent ethidium accumulation […]. The gist of the method:
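Human P2X7-expressing HEK293 cells at 2.5×10^6 cells/mL in pH 7.4 HEPES/KCl/EDTA/glucose buffer containing 0.1 mM ethidium bromide. Compound tested at 10 μM, then BzATP added, and cells held 120 min at 37 °C. Ethidium accumulation measured by fluorescence (ex 530/20, em 590/20) and expressed as % inhibition, mean ± SD of three repeats.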

Assay [2] has as its target T1, P2X purinoceptor 7 (Homo sapiens). The experiment in a line: Antagonist activity at P2X7 receptor in IFN-gamma/LPS-differentiated human THP1 cells assessed as inhibition of BzATP-induced IL1-beta release at 10 uM treated 30 mins prior to BzATP addition by ELISA. The note with it: THP-1. The procedure, abridged: (§1)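 THP-1 cells differentiated and primed 3 h with 25 ng/mL LPS plus 10 ng/ml IFNγ. Compound added 30 min before stimulation with 1 mM BzATP for 30 min. Supernatants cleared by centrifugation (1000 rpm, 5 min), and mature human IL-1β quantified by ELISA.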
(In an ELISA, binding on a coated surface is turned into a signal by an enzyme label.)

The target is the same in assay [3]. In words: Antagonist activity at P2X7 receptor in IFN-gamma/LPS-differentiated human THP1 cells assessed as inhibition of BzATP-induced IL1-beta release treated 30 mins prior to BzATP addition by ELISA. As to conditions: THP-1. The procedure, abridged:
as §1

Consider `Cc1cc(O)ccc1CN1C[C@@H](COC(=O)c2cn(C)c3ccccc23)NC(=O)c2nn(CCc3ccccc3)cc21`, for which the inhibition (usually the drop in the measured response relative to a control, in per cent) in assay [1] was determined as 30%.

For `Cc1cc(O)ccc1CN1C[C@H](COC(=O)c2cn(C)c3ccccc23)NC(=O)c2nn(CCc3ccccc3)cc21`, the inhibition in assay [1] turned out to be 88%; in assay [2], 37%. For the same compound, on P2X purinoceptor 7, the IC50 (as a rule, the midpoint of a concentration-inhibition curve) was determined as 180 nM. In the case of `Cc1cccc(CN2C[C@H](COC(=O)c3cccc4cnccc34)NC(=O)c3nn(CCc4ccccc4)cc32)c1`, the inhibition in assay [1] was 42%.

Turning to `O=C1N[C@@H](COC(=O)c2cccc3cnccc23)CN(Cc2ccc(F)cc2)c2cn(CCc3ccccc3)nc21`, the inhibition in assay [1] is 75%; in assay [2], 65%. Also, the IC50 on P2X purinoceptor 7 was found to be 1280 nM. For the compound `Cc1ccc(CN2C[C@H](COC(=O)c3cn(C)c4ccccc34)NC(=O)c3nn(CCc4ccccc4)cc32)cc1`, the results for the inhibition in assay [1] and in assay [2] were 87% and 38%, respectively. Moreover, the IC50 on P2X purinoceptor 7 worked out at 520 nM. `Cn1cc(CN2CCC(CCn3cc4c(n3)C(=O)N[C@@H](Cc3ccccc3)CN4C(=O)C3CC3)CC2)c2ccccc21`: the inhibition in assay [1] came to 39%. The same measure, in the same setting: for `O=C(OC[C@H]1CNc2cn(CCc3ccccc3)nc2C(=O)N1)c1ccccc1` the value was 33%. Same read-out and setting: next, `O=C1N[C@@H](Cc2ccccc2)CN(C(=O)C2CC2)c2cn(CCC3CCN(Cc4cccc5ncccc45)CC3)nc21`: 24%; `O=C1N[C@@H](Cc2ccccc2)CN(C(=O)C2CC2)c2cn(CCC3CCN(Cc4cccc5cnccc45)CC3)nc21`: 27%.

As for `CN([C@@H](Cc1ccc(OS(=O)(=O)c2cccc3cnccc23)cc1)C(=O)N1CCN(c2ccccc2)CC1)S(=O)(=O)c1cccc2cnccc12`, the IC50 on P2X purinoceptor 7 was 110 nM. In addition, in assay [2], the inhibition stood at 103%. `Cn1cc(C(=O)OC[C@H]2CN(Cc3ccc(Cl)cc3)c3cn(CCc4ccccc4)nc3C(=O)N2)c2ccccc21`: the inhibition is 94% in assay [1] and 55% in assay [2]. The IC50 at P2X purinoceptor 7 was 250 nM. As for `Cn1cc(C(=O)OC[C@H]2CN(Cc3ccc(F)cc3)c3cn(CCc4ccccc4)nc3C(=O)N2)c2ccccc21`, the inhibition in assay [1] came to 39%.

Consider `O=C1N[C@@H](COC(=O)c2cccc3cnccc23)CN(Cc2ccccc2)c2cn(CCc3ccccc3)nc21`, for which the inhibition in assay [1] came out at 68%; in assay [2], 42%. For the same compound, the IC50 on P2X purinoceptor 7 was found to be 1450 nM. Consider `O=C1N[C@@H](Cc2ccccc2)CN(C(=O)C2CC2)c2cn(CCC3CCNCC3)nc21`, for which the inhibition in assay [1] was 13%. Take `Cc1cccc(CN2C[C@H](COC(=O)c3cn(C)c4ccccc34)NC(=O)c3nn(CCc4ccccc4)cc32)c1`: the inhibition in assay [1] came to 46%. The same measure, in the same setting: next, `COc1ccc(CN2C[C@H](COC(=O)c3cn(C)c4ccccc34)NC(=O)c3nn(CCc4ccccc4)cc32)cc1`: 29%. For `CC(C)(C)OC(=O)N1CCC(CCn2cc3c(n2)C(=O)N[C@@H](Cc2ccccc2)CN3C(=O)C2CC2)CC1`, the inhibition in assay [1] turned out to be 61%. For the same compound, the half-inhibitory concentration (IC50) on P2X purinoceptor 7 came to 13000 nM. For `Cn1cc(C(=O)OC[C@H]2CN(Cc3ccccc3)c3cn(CCc4ccccc4)nc3C(=O)N2)c2ccccc21`, the Activity entry in assay [3] is “Dose-dependent effect”. The inhibition in assay [1] is 94%; in assay [2] it was 105%. Besides, the IC50 at P2X purinoceptor 7 worked out at 310 nM. On to `Cn1cc(C(=O)OC[C@H]2CNc3cn(CCc4ccccc4)nc3C(=O)N2)c2ccccc21`, for which the inhibition in assay [1] worked out at 43%. Same read-out and setting: for `O=C1N[C@@H](COC(=O)c2cccc3ccccc23)CN(Cc2ccccc2)c2cn(CCc3ccccc3)nc21` the value was 44%. Take `Cn1cc(C(=O)OC[C@H]2CN(Cc3ccc([N+](=O)[O-])cc3)c3cn(CCc4ccccc4)nc3C(=O)N2)c2ccccc21`: the inhibition in assay [1] turned out to be 65%; in assay [2] it was 41%. Besides, the IC50 on P2X purinoceptor 7 was 1420 nM. In the same order, the values of `Cn1cc(CN2C[C@H](COC(=O)c3cn(C)c4ccccc34)NC(=O)c3nn(CCc4ccccc4)cc32)c2ccccc21` are 68%, 65% and 1070 nM. In the same order, the values of `Cn1cc(C(=O)OC[C@H]2CN(Cc3ccc(Br)cc3)c3cn(CCc4ccccc4)nc3C(=O)N2)c2ccccc21` are 88%, 50% and 850 nM.

In the case of `O=C1N[C@@H](COC(=O)c2cccc3cnccc23)CNc2cn(CCc3ccccc3)nc21`, the inhibition was 71% in assay [1] and 44% in assay [2]. Moreover, on P2X purinoceptor 7, the IC50 came out at 790 nM. Consider `Cn1cc(CN2C[C@H](COC(=O)c3cccc4cnccc34)NC(=O)c3nn(CCc4ccccc4)cc32)c2ccccc21`, for which the inhibition in assay [1] came to 33%. For `Cn1cc(C(=O)OCC2CN(Cc3cccc4ccccc34)c3cn(CCc4ccccc4)nc3C(=O)N2)c2ccccc21` (single isomer, unassigned), the inhibition in assay [1] turned out to be 48%. Turning to `O=C1N[C@@H](COC(=O)c2cccc3cnccc23)CN(Cc2ccc(Br)cc2)c2cn(CCc3ccccc3)nc21`, the inhibition in assay [1] came to 38%.

For `CC(C)(C)OC(=O)N1CCC(CCn2cc3c(n2)C(=O)N[C@H](Cc2ccccc2)CN3C(=O)C2CC2)CC1`, the inhibition in assay [1] is 70%. Besides, the IC50 at P2X purinoceptor 7 amounted to 4310 nM. As to `Cc1ccc(CN2C[C@H](COC(=O)c3cccc4cnccc34)NC(=O)c3nn(CCc4ccccc4)cc32)cc1`, the figures for the inhibition in assay [1] and in assay [2] were 69% and 48%, respectively. In addition, the IC50 at P2X purinoceptor 7 turned out to be 1180 nM.

As to `O=C1N[C@@H](COC(=O)c2cccc3ccccc23)CNc2cn(CCc3ccccc3)nc21`, the inhibition in assay [1] worked out at 46%. `Cc1cc(CN2C[C@H](COC(=O)c3cccc4cnccc34)NC(=O)c3nn(CCc4ccccc4)cc32)ccc1O`: the inhibition in assay [1] amounted to 84%; in assay [2] it was 51%. Besides, on P2X purinoceptor 7, the IC50 came out at 740 nM. As to `Cn1cc(C(=O)OC[C@H]2CN(Cc3cccc(F)c3)c3cn(CCc4ccccc4)nc3C(=O)N2)c2ccccc21`, the inhibition in assay [1] came to 45%.

The record behind these values is ChEMBL document CHEMBL1156084, “Synthesis and structure-activity relationships of pyrazolodiazepine derivatives as human P2X7 receptor antagonists” (Bioorg Med Chem Lett, 2009).
